Measured values taken from paper PMC11605132 (eClinicalMedicine, 2024).
“Also recorded” adds a separate entry of the source. Read-outs that look alike come from different tables or passages of the source.

How the values were obtained:
patients with AIS [1] = assay: All adverse events, AMFIS phase II trial; assay type: in vivo, human
Summary of the method: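 Double-blind, 2:1 stratified block randomization by age (<75, 75–90 years) against a placebo vial of 50 mg D-mannitol. Patients were aged 20–90 with new DWI lesions and treated within 24 h of onset. AEs were monitored from infusion start to 3 days after the intervention ended, with close blood-pressure watch. Severity was graded on five levels (mild to death), and an independent committee judged causality.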

patients with AIS [2] = assay: NIHSS score, primary efficacy endpoint, AMFIS trial; assay type: in vivo, human
Summary of the method: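 Trained stroke neurologists scored NIHSS at baseline, 8, 24 and 72 h after infusion start, and on Day 7, keeping the same examiner per patient where possible. Least square means with 95% CI came from generalized estimating equations. Fixed effects were treatment, time point and treatment×time, with baseline NIHSS as covariate. The same model compared the pulsed and continuous-pulsed groups.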

[3] = assay type: in vivo; details: human, plasma, 9 ng/kg/min, mean ± SD
patients with AIS [4] = assay: Intracerebral hemorrhage on CT and MRI, AMFIS trial; assay type: in vivo, human; details: Day 1 to Day 90
Summary of the method: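 Patients (20–90 years, new DWI lesion, treated within 24 h of onset) were randomized 2:1 to adrenomedullin or a D-mannitol placebo under double-blind conditions. Non-contrast CT was performed at 24 h and on Day 7, and MRI on Day 90.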

healthy volunteers = details: cited from earlier work
[5] = patients receiving adrenomedullin, n=40

In the case of `CC[C@H](C)[C@H](NC(=O)[C@H](CCC(N)=O)NC(=O)[C@H](Cc1c[nH]cn1)NC(=O)[C@H](C)NC(=O)[C@H](CC(C)C)NC(=O)[C@H](CCCCN)NC(=O)[C@H](CCC(N)=O)NC(=O)[C@@H](NC(=O)[C@@H](NC(=O)[C@@H]1CSSC[C@H](NC(=O)CNC(=O)[C@H](Cc2ccccc2)NC(=O)[C@H](CO)NC(=O)[C@H](CCCNC(=N)N)NC(=O)[C@H](CC(C)C)NC(=O)CNC(=O)[C@H](CCC(N)=O)NC(=O)[C@H](Cc2ccccc2)NC(=O)[C@H](CC(N)=O)NC(=O)[C@H](CC(N)=O)NC(=O)[C@H](CCSC)NC(=O)[C@H](CO)NC(=O)[C@H](CCC(N)=O)NC(=O)[C@H](CCCNC(=N)N)NC(=O)[C@@H](N)Cc2ccc(O)cc2)C(=O)N[C@@H](CCCNC(=N)N)C(=O)N[C@@H](Cc2ccccc2)C(=O)NCC(=O)N[C@@H]([C@@H](C)O)C(=O)N1)[C@@H](C)O)C(C)C)C(=O)N[C@@H](Cc1ccc(O)cc1)C(=O)N[C@@H](CCC(N)=O)C(=O)N[C@@H](Cc1ccccc1)C(=O)N[C@H](C(=O)N[C@@H](CC(=O)O)C(=O)N[C@@H](CCCCN)C(=O)N[C@@H](CC(=O)O)C(=O)N[C@@H](CCCCN)C(=O)N[C@@H](CC(=O)O)C(=O)N[C@@H](CC(N)=O)C(=O)N[C@H](C(=O)N[C@@H](C)C(=O)N1CCC[C@H]1C(=O)N[C@@H](CCCNC(=N)N)C(=O)N[C@@H](CO)C(=O)N[C@@H](CCCCN)C(=O)N[C@H](C(=O)N[C@@H](CO)C(=O)N1CCC[C@H]1C(=O)N[C@@H](CCC(N)=O)C(=O)NCC(=O)N[C@@H](Cc1ccc(O)cc1)C(N)=O)[C@@H](C)CC)C(C)C)[C@@H](C)O` [adrenomedullin], the “patients with AEs, n (%, 95% CI)” value (patients with AIS [1]; C/P-AM) is reported as 14, the “patients with AEs, n (%, 95% CI)” value (patients with AIS [1]; P-AM) is reported as 11 and the “cases of drop in blood pressure” value (patients with AIS [1]; adrenomedullin group, n=40) is reported as 10.0%. For the same compound, the “cases of low blood pressure” value (patients with AIS [1]; adrenomedullin group, n=40) was 2.5%, the “life-threatening AEs or death” value (patients with AIS [1]; first-half and second-half cohorts) was “No life-threatening AEs or death were reported” and the Laboratory tests (patients with AIS [1]; in vivo) was “no clinically significant changes”. The tolerability (patients with AIS [1]; non-severe, non-embolic AIS) was “well tolerated”, the “SAEs related to the intervention” value (patients with AIS [1]; [5]) was “Neither intervention-related serious adverse events nor severe adverse events were observed; also recorded: no “SAEs related to the intervention” were reported; also recorded: No SAEs were observed” and the “Severe AEs (grade 3)” value (patients with AIS [1]; [5]) was “observed only in the placebo group”. The “Intergroup difference in NIHSS changes, LSM (95% CI)” value (patients with AIS [2]; 7-day, AM minus placebo, GEE model) was 0.32 (−0.91–1.56), the “NIHSS changes from pre-treatment, LSM (SE; 95% CI in text)” value (from here on “NIHSS changes … (SE; 95% CI in text)”) (patients with AIS [2]; 7-day, AM n=40, GEE model) was −0.76 and the “Intergroup difference in NIHSS changes, LSM (95% CI)” value (patients with AIS [2]; 7-day, C/P-AM minus P-AM, GEE) was 0.67 (−0.64–1.98). The “NIHSS changes … (SE; 95% CI in text)” value (patients with AIS [2]; 7-day, C/P-AM, GEE, dose-finding analysis) was −0.42, the “NIHSS changes … (SE; 95% CI in text)” value (patients with AIS [2]; 7-day, P-AM, GEE, dose-finding analysis) was −1.08 and the “Intergroup difference in NIHSS changes, LSM (95% CI)” value (patients with AIS [2]; 8-h, AM minus placebo, GEE model) was 0.25 (−0.24–0.74). The “Intergroup difference in NIHSS changes, LSM (95% CI)” value (patients with AIS [2]; 8-h, C/P-AM minus P-AM, GEE) was 0.52 (−0.12–1.16), the “Intergroup difference in NIHSS changes, LSM (95% CI)” value (patients with AIS [2]; 24-h, AM minus placebo, GEE model) was 0.15 (−0.46–0.75) and the “Intergroup difference in NIHSS changes, LSM (95% CI)” value (patients with AIS [2]; 24-h, C/P-AM minus P-AM, GEE) was 0.62 (−0.29–1.53). The “Intergroup difference in NIHSS changes, LSM (95% CI)” value (patients with AIS [2]; 72-h, AM minus placebo, GEE model) was 0.35 (−0.93–1.63), the “Intergroup difference in NIHSS changes, LSM (95% CI)” value (patients with AIS [2]; 72-h, C/P-AM minus P-AM, GEE) was 0.32 (−1.09–1.72) and the “mean change in the NIHSS score from pre-treatment to Day 7” value (“mean change in the NIHSS score” for short) (patients with AIS [2]; C/P-AM) was −0.45. The “median change in the NIHSS score from pre-treatment to Day 7” value (shortened to “median change in the NIHSS score”) (patients with AIS [2]; C/P-AM) was −0.5, the “mean change in the NIHSS score” value (patients with AIS [2]; P-AM) was −1.05 and the “median change in the NIHSS score” value (patients with AIS [2]; P-AM) was −1. For the same compound, the “efficacy on NIHSS scores” value (patients with AIS [2]; in vivo) was “not demonstrated”, the “mean change in the NIHSS score” value (patients with AIS [2]; [5]) was −0.75 and the “median change in the NIHSS score” value (patients with AIS [2]; [5]) was −1.00. For the same compound, the Cmax ([3]; C/P-AM) was 0.061 ng/mL, the Cmax ([3]; P-AM) was 0.0442 ng/mL and the “intracerebral hemorrhage on CT and MRI” value (patients with AIS [4]) was “no intracerebral hemorrhage was observed”. For the same compound, the half-life (healthy volunteers) was less than 1 h, the “blood levels of adrenomedullin” value (healthy volunteers; dose of 9 ng/kg/min) was 0.01 to 0.02 ng/mL and the severe adverse events (healthy volunteers; healthy volunteers) was “no severe adverse events”.
